From ChEMBL document CHEMBL1124368 (J Med Chem, 1989)

Tests used:
Dihydrofolate reductase = biological target: T1, Dihydrofolate reductase (Rattus norvegicus, UniProt Q920D2); assay: In vitro inhibitory concentration against rat liver dihydrofolate reductase(DHFR); conditions: read-out: I50
T1 sequence (Q920D2 whole entry): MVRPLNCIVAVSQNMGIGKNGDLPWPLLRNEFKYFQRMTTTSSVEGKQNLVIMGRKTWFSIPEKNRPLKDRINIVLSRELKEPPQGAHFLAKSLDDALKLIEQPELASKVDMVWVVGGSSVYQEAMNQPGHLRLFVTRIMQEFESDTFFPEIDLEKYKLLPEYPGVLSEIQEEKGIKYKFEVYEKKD
Method in brief: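 Partially purified rat liver DHFR, prepared by the Bertino and Fischer method, assayed spectrophotometrically at 340 nm. I50 is the final inhibitor concentration that cuts the reaction rate to 50% of the uninhibited rate. […] Inhibitors were dissolved in 0.1 M HCl or 95% ethanol.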

Mus musculus [1] = assay: Ratio of tumor volume of test(T) animals compared to control(C) animals x 100 T/C(%)] at a dose of 6.25 mg/kg/day; format: functional
Method in brief: (§1)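 M5076 reticulum cell sarcoma: 10⁶ cells implanted im into the left leg of female BDF₁ mice (groups of five) on day 0. Treatment was ip, daily on days 1–17, in 10–20% DMSO in arachis oil. T/C% is treated tumor volume over control tumor volume × 100.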

Mus musculus [2] = assay: (§2) Mean of weight gain from day 0 to day 24 at a dose of 3.125 mg/kg/day of compound; format: functional; set-up: unit not given here
Method in brief: (§3)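 M5076 reticulum cell sarcoma: 10⁶ cells implanted im into the left leg of female BDF₁ mice (groups of five) on day 0. Drug in 10–20% DMSO in arachis oil was given ip daily on days 1–17. Weight change is the mean weight gain from day 0 to day 24.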

Mus musculus [3] = assay: Mean of weight gain from day 0 to day 24 at a dose of 6.25 mg/kg/day; format: functional; set-up: unit not given here; method in brief: as §3
Mus musculus [4] = assay: Tumor volume in 24 days after tumor implantation at a dose of 6.25 mg/kg/day; format: functional
Method in brief: (§4)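 10⁶ M5076 reticulum cell sarcoma cells were injected im into the left leg of female BDF₁ mice, five per group, on day 0. Compound in 10–20% DMSO/arachis oil was dosed ip daily on days 1–17. Tumor volumes (mm³) were recorded on days 12, 16, 20 and 24 after implantation, with NM marking a tumor that could not be measured.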

Mus musculus [5] = assay: Ratio of tumor volume of test(T) animals compared to control(C) animals x 100 T/C(%)] at a dose of 3.125 mg/kg/day; format: functional; method in brief: as §1
Mus musculus [6] = assay: Tumor volume in 24 days after tumor implantation at a dose of 3.125 mg/kg/day; format: functional; method in brief: as §4
Mus musculus [7] = assay: Mean of weight gain from day 0 to day 24 at a dose of 25 mg/kg/day of compound; format: functional; set-up: unit not given here; method in brief: as §3
Mus musculus [8] = assay: Tumor volume in 20 days after tumor implantation at a dose of 6.25 mg/kg/day of compound; format: functional; method in brief: as §4
Mus musculus [9] = assay: Ratio of tumor volume of test(T) animals compared to control(C) animals x 100 T/C(%)] at a dose of 12.50 mg/kg/day; format: functional; method in brief: as §1
Mus musculus [10] = assay: Tumor volume in 24 days after tumor implantation at a dose of 12.5 mg/kg/day; format: functional; method in brief: as §4
Mus musculus [11] = assay: Tumor volume in 20 days after tumor implantation at a dose of 3.125 mg/kg/day; format: functional; method in brief: as §4
Mus musculus [12] = assay: Mean of weight gain from day 0 to day 24 at a dose of 12.5 mg/kg/day of compound; format: functional; set-up: unit not given here; method in brief: as §3
Mus musculus [13] = assay: Ratio of tumor volume of test(T) animals compared to control(C) animals x 100 T/C(%)] at a dose of 25 mg/kg/day; format: functional; method in brief: as §1
Mus musculus [14] = assay: Tumor volume in 16 days after tumor implantation at a dose of 3.125 mg/kg/day of compound; format: functional; method in brief: as §4
Mus musculus [15] = assay: as §2; format: functional; method in brief: as §3

| Compound | IC50 (Dihydrofolate reductase) [µM] | Antitumor activity (Mus musculus [1]) [%] | Weight change (Mus musculus [3]) | Tumor volume (Mus musculus [4]) [mm**3] | Antitumor activity (Mus musculus [5]) [%] | Tumor volume (Mus musculus [6]) [mm**3] | also measured |
| --- | --- | --- | --- | --- | --- | --- | --- |
| CCc1nc(N)nc(N)c1-c1ccc(N(C)C)c(N)c1 | 67 |  |  |  |  |  |  |
| CCc1nc(N)nc(N)c1-c1ccc(Cl)c([N+](=O)[O-])c1 | 0.08 |  |  |  |  |  |  |
| CCc1nc(N)nc(N)c1-c1ccc(N2CCNCC2)c([N+](=O)[O-])c1 | 3.1 |  |  |  |  |  |  |
| CCc1nc(N)nc(N)c1-c1ccc(NCc2ccc(OC)c(OC)c2)c([N+](=O)[O-])c1 |  | 9 | 0.9 | 324 | 10 | 371 | Weight change (Mus musculus [2]): 1 |
| CCc1nc(N)nc(N)c1-c1ccc(NCc2ccccc2)c([N+](=O)[O-])c1 |  | 34 | 2.1 | 932 | 53 | 1454 | Weight change (Mus musculus [7]): 1.7; Weight change (Mus musculus [2]): 2.2; Tumor volume (Mus musculus [8]): 301 mm**3; Antitumor activity (Mus musculus [9]): 21%; Tumor volume (Mus musculus [10]): 586 mm**3; Tumor volume (Mus musculus [11]): 443 mm**3; Weight change (Mus musculus [12]): 1.6; Antitumor activity (Mus musculus [13]): <8% |
| CCc1nc(N)nc(N)c1-c1ccc(N2CCOCC2)c(N)c1 | > 25 |  |  |  |  |  |  |
| CCc1nc(N)nc(N)c1-c1ccc(N2CCCC2)c([N+](=O)[O-])c1 | 1.7 |  |  |  |  |  |  |
| CCc1nc(N)nc(N)c1-c1ccc(NCc2ccc(F)cc2)c([N+](=O)[O-])c1 |  | 20 | 2.5 | 448 | 68 | 1555 | Tumor volume (Mus musculus [14]): 337 mm**3; Weight change (Mus musculus [7]): 4.3; Weight change (Mus musculus [15]): 3.8; Antitumor activity (Mus musculus [9]): 17%; Tumor volume (Mus musculus [10]): 386 mm**3; Tumor volume (Mus musculus [11]): 539 mm**3; Weight change (Mus musculus [12]): 2; Antitumor activity (Mus musculus [13]): <8% |
| CCc1nc(N)nc(N)c1-c1ccc(NCc2ccc(Cl)cc2)c([N+](=O)[O-])c1 |  | 20 | 3.3 | 597 | 29 | 873 | Weight change (Mus musculus [2]): 3.2; Antitumor activity (Mus musculus [9]): 13%; Tumor volume (Mus musculus [10]): 380 mm**3; Tumor volume (Mus musculus [11]): 552 mm**3; Weight change (Mus musculus [12]): 2.9 |
| CCc1nc(N)nc(N)c1-c1ccc([N+](=O)[O-])c(N(C)Cc2ccccc2)c1 | 0.44 |  |  |  |  |  |  |
| CCc1nc(N)nc(N)c1-c1ccc(N(C)C)cc1 | 6.2 |  |  |  |  |  |  |
| CCc1nc(N)nc(N)c1-c1ccc(N(C)C2CCCCC2)c(N)c1 | 8.5 |  |  |  |  |  |  |
| CCc1nc(N)nc(N)c1-c1ccc(N2CCN(C)CC2)c(N)c1 | > 25 |  |  |  |  |  |  |
